System: MS2 coat protein
Experiment: apparent Kd, MS2 coat protein; higher = weaker binding; RNA-MaP array; FMN 200 µM where present
Outline: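 The apparent Kd is reported as the median of filtered per-cluster binding-curve fits. To get these curves, designs transcribed by stalled E. coli RNA polymerase on Illumina sequencing-chip clusters were titrated with SNAP-549-labelled MS2 coat protein from 0.7 or 1.5 nM, doubling to 3 µM. Titrations were run without and then with constant ligand in 100 mM Tris-HCl pH 7.5, 80 mM KCl, 4 mM MgCl2, BSA, DTT, yeast tRNA and Tween-20, and green signal was normalised to red-channel RNA signal and control-cluster median Fmax.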

[1] = designed as: ON switch for flavin mononucleotide, no ligand
[2] = ligand present: flavin mononucleotide, designed as: ON switch for flavin mononucleotide
[3] = designed as: OFF switch for flavin mononucleotide, no ligand
[4] = ligand present: flavin mononucleotide, designed as: OFF switch for flavin mononucleotide

UUUCGUCUCGAGAAGGUCUAUCGACAUGAGGAUCACCCAUGUUGCCAUGGAAGGAUAUCGAAGGCAGCACGGGAAAUAGUCCGG
apparent Kd [1]: 78.3 nM | apparent Kd [2]: 14 nM

CUGAUGUGAGGAUAUGUGAUCUGCCUUCUAUGUAGAUGAUCACAGAAGGCACAUGAGGAUCACCCAUGUAGAUC
apparent Kd [3]: 85.9 nM | apparent Kd [4]: 94.3 nM

AGACUGAAUGUUAGGAUAUGGUUUCGGGUCUCGGACCAGAAGGAACAUGAGGAUCACCCAUGUGCCGUGGUUGU
apparent Kd [3]: 29 nM | apparent Kd [4]: 153 nM

AAUAUGUGAGGAUAUAUCCACCGCGUAGGCGCGCGGUGACAAUAGAAGGUACAUGAGGAUCACCCAUGUAGGGA
apparent Kd [3]: 51.5 nM | apparent Kd [4]: 31.5 nM

CCUCUGUCCGAGGAUAUGAGGUUAACGUGACCGUCAGAAGGCGGAACAUGAGGAUCACCCAUGUUUUGCGCAUG
apparent Kd [3]: 44.2 nM | apparent Kd [4]: 68 nM

GUGGUCAGACAUGAGGAUCACCCAUGUGGAAUAAAUAAGGAGAAGGAUAUCUAAUAUAGGAUAUAAGAGAAGGUUUGGUUGGUG
apparent Kd [1]: 74 nM | apparent Kd [2]: 68 nM

UUCAUUAACAUGAGGAUCACCCAUGUUGGCCAGUCUCACACCAGAAGGCACGUUGAGCACAUCAGUGAGGAUAUGGGUGACAUA
apparent Kd [1]: 331 nM | apparent Kd [2]: 91 nM

GUAGCAUACCGAGGAUAUUCAGGGCGUGAAUAAACAUGAGGAUCACCCAUGUGGCGAAAGCCUAGGGAGAAGGCGGAAUGCUAC
apparent Kd [1]: 25.9 nM | apparent Kd [2]: 19.1 nM

UUAGAAUUGUUAGGAUAUUAAUUAUUUUUUAGUAUGAUCUACAUGAGGAUCACCCAUGUUAAAUAUAAGAAGGAACGUUAUAUU
apparent Kd [3]: 63.6 nM | apparent Kd [4]: 63.6 nM

UGUUGUAUUACAGGAUAUCUAUUAUUUUUAUUUAGAGAAGGGUAUUCACAUGAGGAUCACCCAUGUAUAUACGAGGAAGUUGUG
apparent Kd [1]: 52.6 nM | apparent Kd [2]: 58.9 nM

GGAUAAGACAGAGGAUAUACGUGCUAGAGAUACUAGCAAAAUUUCCUCACAUGAGGAUCACCCAUGUAGAAGGCUGUCCUAUCG
apparent Kd [3]: 16.9 nM | apparent Kd [4]: 291 nM

AACUCACAUGAGGAUCACCCAUGUGAGGAUAUAUAAAUAUAUAUGUUAUUAUAUAUUUAUAGAAGGCGCGUGAU
apparent Kd [3]: 44.1 nM | apparent Kd [4]: 46.9 nM

UCUUUCCGGAAUAUAAGUUGACUUCAGGAUAUCACAUGAGGAUCACCCAUGUGAUGCUUUAUUGCUGAGAAGGGAAGUCAUACC
apparent Kd [3]: 11.7 nM | apparent Kd [4]: 38.6 nM

UGAAAUCAUGUAGGAUAUGCAUGGCGCAGCUACGCAGAAGGACAUGAGGAUCACCCAUGUUAUAGCUACCCAGUUCGGUGGCAA
apparent Kd [3]: 30.6 nM | apparent Kd [4]: 173 nM

ACAAAGCAUGUAGGAUAUCCAUUGCGUCGCGAUGGAGAAGGACAACACACAUGAGGAUCACCCAUGUGAUCACCCAUGUCAUGU
apparent Kd [3]: 866 nM | apparent Kd [4]: 1210 nM

CUGGGCGGUUUGCCCACACUGUCACAGGAUAUGCCCAAAACAUGAGGAUCACCCAUGUCAAAUACGCAGAAGGGUGAUCGGAAC
apparent Kd [1]: 107 nM | apparent Kd [2]: 62.5 nM

UUGCCUCAGAACAUGAGGAUCACCCAUGUGCUGCGGGCAACGUAGGAUAUGAUGGUGUGACACCAUCAGAAGGAUGAUGGUACC
apparent Kd [1]: 5.97 nM | apparent Kd [2]: 5.81 nM

AAAGAAAACAUAGGAUAUGUAACAUGAGGAUCACCCAUGUAUACCUCGUAAGAGAUGAUGGAUGGACAGAAGGAUGAUCUCAGG
apparent Kd [1]: 140 nM | apparent Kd [2]: 214 nM

AUUGCUCGAGAGAAGGGAACAUGAGGAUCACCCAUGUUACCUCACCUGGUGACGGAACUCCAAGUUCAGGAUAUCUCGAACGAU
apparent Kd [3]: 5.63 nM | apparent Kd [4]: 8.13 nM

UUGGACGUCGUAGGAUAUGUAGGAUAUUCCUACAUGAGGAUCACCCAUGUUGACACGGAAGAAGGACAGAAGGACGAUGUCCAU
apparent Kd [1]: 11.6 nM | apparent Kd [2]: 4.23 nM
